# Bioassay records: PubChem, several laboratories
# STK33 inh: blocks human STK33 kinase activity; Q9BYT3; inhibition, % at 10 µM; purified STK33, MBP phosphorylation, ADP-Glo luminescence; AID 2661; 0.073% of 320,000 active;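 active means inhibition at or above 25%, using the most active replicate where run in duplicate; inactive means inhibition below 25%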
# Lipid droplet: hepatic lipid droplet formation modulation | AML12 mouse hepatocytes, oleate lipid droplets, BODIPY imaging | inhibition, % at 6.5 µM | 0.4% of 240,000 active | AID 1656;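 active means lipid droplet intensity inhibited by at least 50%, with more than 500 cells counted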
#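 material = mouse AML12 hepatocyte cell line, fixed after treatment | also added = 100 µM oleic acid challenge | doses = compound at 6.5 µM only | schedule = overnight exposure | technique = Image-based BODIPY and DAPI two-channel analysis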
# GSK3beta inhib: inhibitors of human GSK3beta kinase | GST-GSK3beta kinase, ADP-Glo luminescence, 60 min; stronger effect = lower value | AID 2097 | activity score (negative = inhibition), % at 10 µM | 0.038% of 300,000 active;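 active means more than half of replicate wells score below -50%, meaning over 50% inhibition versus plate controls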;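 further: 0% = median DMSO wells and -100% = median GW8510 positive control wells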
#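 Test system: GST-tagged human GSK3beta kinase, cell-free; evaluation: activity score scaled between in-plate DMSO and GW8510 controls; measured by: ADP-Glo luminescence; incubation: 60 min reaction, RT; benchmarks: DMSO and 20 µM GW8510; reagent: peptide substrate plus 25 µM ATP (final); medium: Tris/MgCl2 kinase buffer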
# GSK3 alpha inh: inhibitors of human GSK-3 alpha kinase. P49840. ADP-Glo luminescence, 60 min. inhibition, % at 10 µM. 0.1% of 320,000 active. AID 2650;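 active means more than half of replicates show inhibition above 20%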;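 further: GST-tagged GSK-3 alpha with peptide substrate and 25 µM ATP; 0% = DMSO neutral wells and 100% = GW8510 positive control wells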
# Rce1 inhib: yeast Ras-converting enzyme inhibition; Q03530; calls only; yeast membranes, quenched prenylated peptide cleavage fluorescence; 0.27% of 290,000 active;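 active means fall in fluorescence gain of 50% or more versus controls, with final raw signal at or below 3038400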;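 further: plate controls were neutral control wells for no effect and wells lacking membranes for full effect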
# Target sequence (Q03530 whole entry, looked up): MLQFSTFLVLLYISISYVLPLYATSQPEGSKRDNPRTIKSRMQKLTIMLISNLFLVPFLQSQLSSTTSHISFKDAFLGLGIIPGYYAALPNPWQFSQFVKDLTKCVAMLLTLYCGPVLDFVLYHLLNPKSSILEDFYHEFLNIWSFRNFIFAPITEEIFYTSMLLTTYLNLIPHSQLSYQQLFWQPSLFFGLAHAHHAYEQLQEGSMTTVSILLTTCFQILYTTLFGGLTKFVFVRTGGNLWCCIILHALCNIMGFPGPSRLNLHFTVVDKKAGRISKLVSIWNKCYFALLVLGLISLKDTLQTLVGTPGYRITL
# HSV augment: HSV replication enhancement | HSV replication augmentation in cells, fold increase | maximum fold increase | 0.005% of 220,000 active | AID 1956; in the data active means maximum fold increase above about 1.5; tested in PC3 cells
# The depositor's hits bear a star; i = inactive; / = not tested or not shown; + = active, no number; ! = not active in a repeat. A selection: hits, their analogues and other compounds. The true share with any hit is near 0.7%.
SMILES,STK33 inh,Lipid droplet,GSK3beta inhib,GSK3 alpha inh,Rce1 inhib,HSV augment
Cn1c(=O)c2[nH]c(CCCC(=O)O)nc2n(Cc2ccccc2)c1=S,1,/,-51*,84*,i,i
Cc1sc(NC(=S)NC(=O)C(C)(C)C)c(C(N)=O)c1C,1,/,-1,3,i,i
CCOC(=O)C1=C(C)Nc2ncnn2C1c1c[nH]c2ccccc12 (stereo unspecified),-1,/,-74*,71*,i,i
O=C1CN(S(=O)(=O)c2ccc([N+](=O)[O-])cc2)CC(=O)N1,0,3,7,0,+,/
CC(C)(C)C(=O)C[n+]1ccc(C(N)=O)cc1,-2,-5,0,-2,+,i
CCN(Cc1ccncc1)C(=O)C(CO)c1ccccc1 (stereo unspecified),-1,18,-2,1,i,/
O=C(O)CCCC[C@@H]1SC[C@@H]2NC(=O)N[C@@H]21,1,/,2,3,+,i
CCCCC(CC)CN=C(N)NC(N)=NCCCCCCN=C(N)NC(N)=NCC(CC)CCCC (stereo unspecified),29*,/,/,20,/,/
NS(=O)(=O)c1ccc(N2CCOCC2)c(C(=O)NCCCSc2ccccc2)c1,-2,/,/,2,/,/
COc1ccc(S(=O)(=O)NCC2CCCO2)cc1NC(=O)c1ccccc1 (stereo unspecified),-1,21,0,5,i,/
COc1cc(C(=O)NCC(=O)NC(C)CCc2ccccc2)cc(OC)c1OC (stereo unspecified),-1,4,-2,0,i,/
Cc1cc(NC(=O)c2ccc(Cl)cc2)cc(C)c1OCC(=O)N1CCOCC1,2,41,1,0,i,/
OCCC1CN(Cc2ccon2)CCN1Cc1ccc(F)c(F)c1 (stereo unspecified),-1,-1,-2,3,i,i
Cc1ccc(CNc2nc(N)c([N+](=O)[O-])c(NCCO)n2)cc1,2,12,-39,51*,i,i
O=C(O)c1ccc(/C=N/Nc2ccc(C(F)(F)F)cn2)cc1,/,-17,-42,/,i,i
Cc1[nH][nH]c(=O)c1N=Nc1ccc(S(N)(=O)=O)cc1,3,/,-22,59*,i,/
CCC(C)Nc1nc(N)c([N+](=O)[O-])c(NCCO)n1 (stereo unspecified),1,8,-1,73*,i,i
c1cncc(Nc2nc(-c3cccnc3)cs2)c1,34*,/,-11,10,i,i
S=C(Nc1ccccc1)Nc1ccc2cn[nH]c2c1,41*,0,-16,27,i,i
CCCC1=C(C(=O)OCC)C(c2sccc2C)n2ncnc2N1 (stereo unspecified),1,4,-34,78*,i,i
COc1cc(C2CC(=O)c3cnc(NC(=O)c4ccco4)nc3C2)cc(OC)c1OC (stereo unspecified),1,-18,/,1,/,/
Cc1cc(C)c(C#N)c(SCSCc2ccccc2)n1,1,-2,-8,-3,i,i
COc1ccc(NC(=O)CSc2nnc(-c3cccs3)n2N)cc1S(N)(=O)=O,0,/,/,-1,/,/
Cc1cnn(CCC(=O)NNC(=S)Nc2ccc(F)cc2)c1,0,/,3,-1,i,i
CN(C)c1ccc(CNC(=O)CCNS(=O)(=O)c2cc(Br)cnc2N)cc1,-1,2,2,-2,i,/
SMILES,STK33 inh,Lipid droplet,GSK3beta inhib,GSK3 alpha inh,Rce1 inhib,HSV augment
Cc1ccc(-c2nc(Nc3ccc(N4CCOCC4)cc3)c3ccccc3n2)cc1,-1,28,0,0,+,i
COC(=O)c1ccc(COc2ccccc2/C=N/Nc2cccc(C(=O)O)c2)cc1,/,-8,/,/,/,i
CS(=O)(=O)N1CCN(c2ccccc2NC(=O)c2ccc(Br)o2)CC1,23,/,2,53*,i,i
COC(=O)c1ccc(COc2ccccc2/C=C/C(=O)c2ccc(OCC(=O)O)cc2)cc1,50*,-2,-8,-2,i,/
CCc1ccccc1NC(=S)N(CCCN1CCOCC1)Cc1cccs1,-1,-5,3,-2,i,i
COC(=O)c1nnn(-c2nonc2N)c1CN1CCc2ccccc21,-2,-1,-6,64*,i,i
COc1ccc(S(=O)(=O)N(CC(=O)N2CCCC2)Cc2ccccc2)cc1,-3,/,-2,7,+,i
Oc1[nH]c2ccccc2c1C1=NCCCCC1,0,6,-3,-2,i,i
CCOC(=O)c1c(-c2ccc(-c3ccccc3)cc2)csc1NC(=O)c1cccc(N2C(=O)CCC2=O)c1,-1,-26,4,-3,i,i
CC1=C(C(=O)OCc2ccc3c(c2)OCO3)C(c2ccc(F)cc2)NC(=O)N1 (stereo unspecified),7,/,-22,51*,i,i
O=C(NNC(=O)c1ccc(O)c(Cl)c1)c1cccc(S(=O)(=O)N2CCOCC2)c1,0,/,1,-2,+,/
Cc1ccc(NC(=O)NNC(=O)C2CCN(Cc3ccc(F)cc3Cl)CC2)cc1,0,20,1,0,i,i
O=C(CCNS(=O)(=O)c1ccc2[nH]c(=O)oc2c1)NCc1ccccc1,-1,14,1,0,+,/
O=C(O)c1ccc(O)c(O)c1,0,-2,10,-2,/,i
CC(=O)c1c(C)[nH]c(C(=O)OCC(=O)c2ccc(C)s2)c1C,0,/,/,0,/,/
CC(C)[C@@]1(c2ccc(Cl)cc2)ON(c2ccccc2C(F)(F)F)C1=O,-2,/,/,0,/,/
O=C1Nc2cc(C(=O)NCCCN3CCCC3)ccc2S/C1=C/c1ccccc1F,1,-16,-67*,42,i,/
CCCC(=O)N=c1sc2c(OC)ccc(OC)c2n1C,-3,12,-1,-3,i,i
CCOc1cccc(-c2c(C(=O)N/N=C(\C)c3ccncc3)nnn2-c2nonc2N)c1,0,-4,-20,69*,i,/
Cc1ccc2nc(-c3ccncc3)cc(-c3ccccc3)c2c1,-3,/,1,0,i,i
NC(N)=NC(=O)c1nc(Cl)c(N)nc1N,2,3,0,0,+!,i
C=CCn1c(C)cc(C(=O)COC(=O)c2cncc(Br)c2)c1C,1,/,/,-2,/,/
O=[N+]([O-])c1ccc(-c2cnc(SC(c3ccccc3)c3ccccc3)[nH]2)cc1,/,7,1,/,+,i
Cc1ccc(CCNC(=O)C(C)n2nc(C)c3c(C)n(-c4ccccc4)nc3c2=O)cc1 (stereo unspecified),-1,-29,0,-3,i,/
